Experimental data published in ChEMBL document CHEMBL1649231, “In vitro activities of panduratin A against clinical Staphylococcus strains” (2009).
Converted amounts (≈) assume the structure as drawn.

Legend:
Type in all cases: functional
Staphylococcus hominis [1] = experiment: Antimicrobial activity against methicillin-resistant coagulase-negative Staphylococcus hominis assessed as intermediate resistant isolates after 24 hrs by broth microdilution method
Staphylococcus simulans [2] = experiment: Bactericidal activity against methicillin-resistant coagulase-negative Staphylococcus simulans after 24 hrs by plate counting method
How it was run: (§1)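 Clinical staphylococcal isolates from patient body fluids, blood, genital secretions, pus or sputum; species by conventional methods or Vitek. Twofold dilutions in Mueller-Hinton broth, inoculum 5 × 10^5 CFU/ml, 37°C aerobic 24 h (CLSI M7-A6 microdilution). About 100 μl from each well without visible growth spread on MHA; 37°C 24 h. MBC = lowest concentration giving no growth on agar.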

[3] = test system: Staphylococcus epidermidis; experiment: Bactericidal activity against methicillin-susceptible coagulase-negative Staphylococcus epidermidis after 24 hrs by plate counting method; how it was run: as §1
Staphylococcus simulans [4] = experiment: Bactericidal activity against methicillin-susceptible coagulase-negative Staphylococcus simulans after 24 hrs by plate counting method; how it was run: as §1
[5] = test system: Staphylococcus haemolyticus; experiment: Bactericidal activity against methicillin-susceptible coagulase-negative Staphylococcus haemolyticus after 24 hrs by plate counting method; how it was run: as §1
Staphylococcus simulans [6] = experiment: Antimicrobial activity against methicillin-resistant coagulase-negative Staphylococcus simulans after 24 hrs by broth microdilution method
How it was run: (§2)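 Clinical isolates came from blood, body fluids, genital secretions, pus or sputum, identified conventionally or by Vitek. MICs were run by CLSI M7-A6 broth microdilution in Mueller-Hinton broth with 5 × 10^5 CFU/ml inoculum. Agents were twofold serially diluted, starting from 10% DMSO. Drug-free and uninoculated controls were included. Plates were incubated aerobically at 37°C for 24 h; MIC is the lowest concentration giving no visible growth.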

Mammaliicoccus sciuri [7] = experiment: Antimicrobial activity against methicillin-susceptible coagulase-negative Staphylococcus sciuri assessed as resistant isolates after 24 hrs by broth microdilution method
Mammaliicoccus sciuri [8] = experiment: Bactericidal activity against methicillin-susceptible coagulase-negative Staphylococcus sciuri after 24 hrs by plate counting method; how it was run: as §1
Mammaliicoccus sciuri [9] = experiment: Antimicrobial activity against methicillin-resistant coagulase-negative Staphylococcus sciuri assessed as intermediate resistant isolates after 24 hrs by broth microdilution method
Mammaliicoccus sciuri [10] = experiment: Antimicrobial activity against methicillin-susceptible coagulase-negative Staphylococcus sciuri after 24 hrs by broth microdilution method; how it was run: as §2
Staphylococcus hominis [11] = experiment: Bactericidal activity against methicillin-susceptible coagulase-negative Staphylococcus hominis after 24 hrs by plate counting method; how it was run: as §1
Mammaliicoccus sciuri [12] = experiment: Antimicrobial activity against methicillin-resistant coagulase-negative Staphylococcus sciuri after 24 hrs by broth microdilution method; how it was run: as §2
Staphylococcus hominis [13] = experiment: Antimicrobial activity against methicillin-resistant coagulase-negative Staphylococcus hominis assessed as resistant isolates after 24 hrs by broth microdilution method
[14] = test system: Staphylococcus haemolyticus; experiment: Antimicrobial activity against methicillin-resistant coagulase-negative Staphylococcus haemolyticus assessed as intermediate resistant isolates after 24 hrs by broth microdilution method
Staphylococcus hominis [15] = experiment: Antimicrobial activity against methicillin-susceptible coagulase-negative Staphylococcus hominis after 24 hrs by broth microdilution method; how it was run: as §2
[16] = test system: Staphylococcus epidermidis; experiment: Antimicrobial activity against methicillin-resistant coagulase-negative Staphylococcus epidermidis assessed as intermediate resistant isolates after 24 hrs by broth microdilution method
Staphylococcus aureus [17] = experiment: Antimicrobial activity against methicillin-susceptible Staphylococcus aureus assessed as intermediate resistant isolates after 24 hrs by broth microdilution method
Staphylococcus simulans [18] = experiment: Antimicrobial activity against methicillin-resistant coagulase-negative Staphylococcus simulans assessed as resistant isolates after 24 hrs by broth microdilution method
Staphylococcus hominis [19] = experiment: Antimicrobial activity against methicillin-resistant coagulase-negative Staphylococcus hominis assessed as susceptible isolates after 24 hrs by broth microdilution method
Mammaliicoccus sciuri [20] = experiment: Antimicrobial activity against methicillin-resistant coagulase-negative Staphylococcus sciuri assessed as susceptible isolates after 24 hrs by broth microdilution method
[21] = test system: Staphylococcus haemolyticus; experiment: Antimicrobial activity against methicillin-susceptible coagulase-negative Staphylococcus haemolyticus assessed as susceptible isolates after 24 hrs by broth microdilution method
[22] = test system: Staphylococcus epidermidis; experiment: Antimicrobial activity against methicillin-resistant coagulase-negative Staphylococcus epidermidis assessed as susceptible isolates after 24 hrs by broth microdilution method
Staphylococcus simulans [23] = experiment: Antimicrobial activity against methicillin-susceptible coagulase-negative Staphylococcus simulans assessed as resistant isolates after 24 hrs by broth microdilution method
Staphylococcus aureus [24] = experiment: Antimicrobial activity against methicillin-resistant Staphylococcus aureus assessed as intermediate resistant isolates after 24 hrs by broth microdilution method
Staphylococcus simulans [25] = experiment: Antimicrobial activity against methicillin-susceptible coagulase-negative Staphylococcus simulans after 24 hrs by broth microdilution method; how it was run: as §2
Staphylococcus aureus [26] = experiment: Antimicrobial activity against methicillin-resistant Staphylococcus aureus assessed as susceptible isolates after 24 hrs by broth microdilution method
Staphylococcus aureus [27] = experiment: Bactericidal activity against methicillin-resistant Staphylococcus aureus after 24 hrs by plate counting method
[28] = test system: Staphylococcus haemolyticus; experiment: Antimicrobial activity against methicillin-resistant coagulase-negative Staphylococcus haemolyticus assessed as resistant isolates after 24 hrs by broth microdilution method
Staphylococcus aureus [29] = experiment: Antimicrobial activity against methicillin-susceptible Staphylococcus aureus after 24 hrs by broth microdilution method; how it was run: as §2
Staphylococcus hominis [30] = experiment: Antimicrobial activity against methicillin-resistant coagulase-negative Staphylococcus hominis after 24 hrs by broth microdilution method; how it was run: as §2
Staphylococcus hominis [31] = experiment: Bactericidal activity against methicillin-resistant coagulase-negative Staphylococcus hominis after 24 hrs by plate counting method
[32] = test system: Staphylococcus haemolyticus; experiment: Antimicrobial activity against methicillin-susceptible coagulase-negative Staphylococcus haemolyticus assessed as resistant isolates after 24 hrs by broth microdilution method
Staphylococcus hominis [33] = experiment: Antimicrobial activity against methicillin-susceptible coagulase-negative Staphylococcus hominis assessed as susceptible isolates after 24 hrs by broth microdilution method
Staphylococcus aureus [34] = experiment: Bactericidal activity against methicillin-susceptible Staphylococcus aureus after 24 hrs by plate counting method; how it was run: as §1
Staphylococcus aureus [35] = experiment: Antimicrobial activity against methicillin-susceptible Staphylococcus aureus assessed as susceptible isolates after 24 hrs by broth microdilution method
Staphylococcus hominis [36] = experiment: Antimicrobial activity against methicillin-susceptible coagulase-negative Staphylococcus hominis assessed as resistant isolates after 24 hrs by broth microdilution method
[37] = test system: Staphylococcus haemolyticus; experiment: Antimicrobial activity against methicillin-resistant coagulase-negative Staphylococcus haemolyticus after 24 hrs by broth microdilution method; how it was run: as §2
[38] = test system: Staphylococcus haemolyticus; experiment: Antimicrobial activity against methicillin-susceptible coagulase-negative Staphylococcus haemolyticus after 24 hrs by broth microdilution method; how it was run: as §2

SMILES: CN(C)[C@@H]1C(O)=C(C(N)=O)C(=O)[C@@]2(O)C(O)=C3C(=O)c4c(O)cccc4[C@@](C)(O)[C@H]3C[C@@H]12 [TETRACYCLINE]
- Activity (Staphylococcus hominis [1]): 7%
- MBC50 (Staphylococcus simulans [2]): 4 µg/mL (≈ 9 µM)
- MBC (Staphylococcus simulans [2]; Staphylococcus simulans, 24 h): 0.5 µg/mL (≈ 1.13 µM)
- MBC50 [3]: 8 µg/mL (≈ 18 µM)
- MBC90 [3]: 128 µg/mL (≈ 288 µM)
- MBC ([3]; Staphylococcus epidermidis, 24 h): 1 µg/mL (≈ 2.25 µM)
- MBC50 (Staphylococcus simulans [4]): 8 µg/mL (≈ 18 µM)
- MBC90 (Staphylococcus simulans [4]): 128 µg/mL (≈ 288 µM)
- MBC (Staphylococcus simulans [4]; Staphylococcus simulans, 24 h): 1 µg/mL (≈ 2.25 µM)
- MBC50 [5]: 8 µg/mL (≈ 18 µM)
- MBC90 [5]: 128 µg/mL (≈ 288 µM)
- MBC ([5]; Staphylococcus haemolyticus, 24 h): 1 µg/mL (≈ 2.25 µM)
- MIC50 (Staphylococcus simulans [6]): 1 µg/mL (≈ 2.25 µM)
- MIC90 (Staphylococcus simulans [6]): 64 µg/mL (≈ 144 µM)
- Activity (Mammaliicoccus sciuri [7]): 12%
- MBC50 (Mammaliicoccus sciuri [8]): 8 µg/mL (≈ 18 µM)
- MBC90 (Mammaliicoccus sciuri [8]): 128 µg/mL (≈ 288 µM)
- MBC (Mammaliicoccus sciuri [8]; Mammaliicoccus sciuri, 24 h): 1 µg/mL (≈ 2.25 µM)
- Activity (Mammaliicoccus sciuri [9]): 7%
- MIC (Mammaliicoccus sciuri [10]): 0.5 µg/mL (≈ 1.13 µM)
- MIC50 (Mammaliicoccus sciuri [10]): 0.5 µg/mL (≈ 1.13 µM)
- MIC90 (Mammaliicoccus sciuri [10]): 32 µg/mL (≈ 72 µM)
- MBC50 (Staphylococcus hominis [11]): 8 µg/mL (≈ 18 µM)
- MBC90 (Staphylococcus hominis [11]): 128 µg/mL (≈ 288 µM)
- MBC (Staphylococcus hominis [11]; Staphylococcus hominis, 24 h): 1 µg/mL (≈ 2.25 µM)
- MIC50 (Mammaliicoccus sciuri [12]): 1 µg/mL (≈ 2.25 µM)
- MIC90 (Mammaliicoccus sciuri [12]): 64 µg/mL (≈ 144 µM)
- Activity (Staphylococcus hominis [13]): 75%
- Activity [14]: 7%
- MIC (Staphylococcus hominis [15]): 0.5 µg/mL (≈ 1.13 µM)
- MIC50 (Staphylococcus hominis [15]): 0.5 µg/mL (≈ 1.13 µM)
- MIC90 (Staphylococcus hominis [15]): 32 µg/mL (≈ 72 µM)
- Activity [16]: 7%
- Activity (Staphylococcus aureus [17]): 19%
- Activity (Staphylococcus simulans [18]): 75%
- Activity (Staphylococcus hominis [19]): 18%
- Activity (Mammaliicoccus sciuri [20]): 7%
- Activity [21]: 69%
- Activity [22]: 18%
- Activity (Staphylococcus simulans [23]): 4%
- Activity (Staphylococcus aureus [24]): 0%
- MIC (Staphylococcus simulans [25]): 0.5 µg/mL (≈ 1.13 µM)
- MIC50 (Staphylococcus simulans [25]): 0.5 µg/mL (≈ 1.13 µM)
- MIC90 (Staphylococcus simulans [25]): 32 µg/mL (≈ 72 µM)
- Activity (Staphylococcus aureus [26]): 30%
- MBC50 (Staphylococcus aureus [27]): 64 µg/mL (≈ 144 µM)
- MBC90 (Staphylococcus aureus [27]): 512 µg/mL (≈ 1150 µM)
- MBC (Staphylococcus aureus [27]; Staphylococcus aureus, 24 h): 2 µg/mL (≈ 4.5 µM)
- Activity [28]: 75%
- MIC50 (Staphylococcus aureus [29]): 4 µg/mL (≈ 9 µM)
- MIC90 (Staphylococcus aureus [29]): 8 µg/mL (≈ 18 µM)
- MIC50 (Staphylococcus hominis [30]): 1 µg/mL (≈ 2.25 µM)
- MIC90 (Staphylococcus hominis [30]): 64 µg/mL (≈ 144 µM)
- MBC50 (Staphylococcus hominis [31]): 4 µg/mL (≈ 9 µM)
- MBC (Staphylococcus hominis [31]; Staphylococcus hominis, 24 h): 0.5 µg/mL (≈ 1.13 µM)
- Activity [32]: 12%
- Activity (Staphylococcus hominis [33]): 69%
- MBC50 (Staphylococcus aureus [34]): 8 µg/mL (≈ 18 µM)
- MBC90 (Staphylococcus aureus [34]): 32 µg/mL (≈ 72 µM)
- MBC (Staphylococcus aureus [34]; Staphylococcus aureus, 24 h): 1 µg/mL (≈ 2.25 µM)
- Activity (Staphylococcus aureus [35]): 70%
- Activity (Staphylococcus hominis [36]): 12%
- MIC50 [37]: 1 µg/mL (≈ 2.25 µM)
- MIC90 [37]: 64 µg/mL (≈ 144 µM)
- MIC [38]: 0.5 µg/mL (≈ 1.13 µM)
- MIC50 [38]: 0.5 µg/mL (≈ 1.13 µM)
- MIC90 [38]: 32 µg/mL (≈ 72 µM)
